Laboratory results from ChEMBL document CHEMBL2057182, “Synthesis and biological evaluation of α-methylidene-δ-lactones with 3,4-dihydrocoumarin skeleton” (Bioorg Med Chem, 2012).
Converted amounts (≈) assume the structure as drawn.

Experiments:
[1] = tested on: HL-60; test: Cytotoxicity against human HL60 cells after 48 hrs by MTT assay; type: functional, cell-based; details: HL-60, 48 h
In short: (§1)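 ECACC cells; leukemias in RPMI 1640, MCF-7 and HT-29 in DMEM, each with 10% heat-inactivated FBS plus penicillin/streptomycin, 37 °C, 5% CO2. 8 × 10^3 cells/well seeded, compounds added after 24 h at 10^-7 to 10^-3 M (DMSO diluted in medium) for 48 h. MTT 2 h, formazan dissolved in DMSO, A560 against untreated control. IC50 from concentration–response curves, mean ± SD of at least three experiments.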

[2] = tested on: NALM-6; test: Cytotoxicity against human NALM6 cells after 48 hrs by MTT assay; type: functional, cell-based; details: NALM-6, 48 h; in short: as §1
[3] = tested on: MCF7; test: Cytotoxicity against human MCF7 cells after 48 hrs by MTT assay; type: functional, cell-based; details: MCF7, 48 h; in short: as §1
[4] = tested on: HT-29; test: Cytotoxicity against human HT-29 cells after 48 hrs by MTT assay; type: functional, cell-based; details: HT-29, 48 h; in short: as §1
[5] = tested on: HUVEC; test: Cytotoxicity against human HUVEC cells after 48 hrs by MTT assay; type: cell-based
In short: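 HUVECs cultured as the supplier directs, used at passages 3–8, 37 °C, 5% CO2. Seeded at 8 × 10^3/well, treated after 24 h with compounds at 10^-7 to 10^-3 M (DMSO diluted in complete medium) for 48 h. MTT 2 h, DMSO-solubilized formazan read at 560 nm against untreated cells. IC50 from concentration–response curves, at least three experiments.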

[6] = Therapeutic index ratio of IC50 for human HUVEC cells to IC50 for human HL60 cells; type: cell-based; details: HUVEC cells versus HL60 cells
[7] = Therapeutic index ratio of IC50 for human HUVEC cells to IC50 for human NALM6 cells; type: cell-based; details: HUVEC cells versus NALM6 cells, read-out: Ratio IC50
[8] = Therapeutic index ratio of IC50 for human HUVEC cells to IC50 for human MCF7 cells; type: cell-based; details: HUVEC cells versus MCF7 cells, read-out: Ratio IC50
[9] = tested on: Escherichia coli; test: Antibacterial activity against Escherichia coli NCTC 8196 after 24 hrs by broth microdilution assay; type: functional; details: NCTC 8196, 24 h
In short: (§2)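 MIC by broth microdilution per CLSI, compounds from 20.0 mg/mL DMSO stocks tested at 3.125–400.0 µg/mL (eight twofold dilutions) in Mueller-Hinton broth or RPMI-1640. MIC is the concentration that inhibits growth during 24 h culture, turbidity equal to blank A600 (0.06). Highest final DMSO 2.0%.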

[10] = tested on: Pseudomonas aeruginosa; test: Antibacterial activity against Pseudomonas aeruginosa NCTC 6749 after 24 hrs by broth microdilution assay; type: functional; details: NCTC 6749, 24 h; in short: as §2
[11] = tested on: Candida albicans; test: Antifungal activity against Candida albicans ATCC 10231 after 24 hrs by broth microdilution assay; type: functional; details: ATCC 10231, 24 h; in short: as §2
[12] = tested on: Enterococcus faecalis; test: Antibacterial activity against Enterococcus faecalis ATCC 29212 after 24 hrs by broth microdilution assay; type: functional; details: ATCC 29212, 24 h; in short: as §2
[13] = tested on: Staphylococcus aureus; test: Antibacterial activity against methicillin-sensitive Staphylococcus aureus ATCC 29213 after 24 hrs by broth microdilution assay; type: functional; details: ATCC 29213, 24 h
In short: (§3)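 Broth microdilution in Mueller-Hinton broth, compounds from 20.0 mg/mL DMSO stocks tested over 3.125–400.0 µg/mL (eight twofold dilutions), DMSO at most 2.0% final. MIC is the lowest concentration inhibiting growth over 24 h culture, with turbidity equal to the A600 of a medium blank (0.06). Run under CLSI guidance with ATCC quality-control strains.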

[14] = tested on: Staphylococcus aureus; test: Antibacterial activity against methicillin-resistant Staphylococcus aureus A3 patient isolate after 24 hrs by broth microdilution assay; type: functional; details: A3, 24 h; in short: as §3
[15] = tested on: Staphylococcus aureus; test: Antibacterial activity against methicillin-resistant Staphylococcus aureus A7 patient isolate after 24 hrs by broth microdilution assay; type: functional; details: A7, 24 h; in short: as §3
[16] = tested on: Staphylococcus aureus; test: Antibacterial activity against methicillin-resistant Staphylococcus aureus D5 patient isolate after 24 hrs by broth microdilution assay; type: functional; details: D5, 24 h; in short: as §3
[17] = tested on: Staphylococcus aureus; test: Antibacterial activity against methicillin-sensitive Staphylococcus aureus ATCC 29213 incubated for 24 hrs followed by washout measured after 24 hrs by broth microdilution assay; type: functional; details: ATCC 29213, 24 h
In short: (§4)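 MBC: after the 24 h broth microdilution MIC run (3.125–400.0 µg/mL in Mueller-Hinton broth, DMSO at most 2.0%), 10 µL from the MIC, 2× MIC and 4× MIC wells was subcultured into compound-free broth for 24 h. MBC is the lowest concentration with no visible growth, i.e. at least 99.9% kill of the original inoculum; bactericidal if MBC is at most 4× MIC.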

[18] = tested on: Staphylococcus aureus; test: Antibacterial activity against methicillin-resistant Staphylococcus aureus A3 patient isolate incubated for 24 hrs followed by washout measured after 24 hrs by broth microdilution assay; type: functional; details: A3, 24 h; in short: as §4
[19] = tested on: Staphylococcus aureus; test: Antibacterial activity against methicillin-resistant Staphylococcus aureus A7 patient isolate incubated for 24 hrs followed by washout measured after 24 hrs by broth microdilution assay; type: functional; details: A7, 24 h; in short: as §4
[20] = tested on: Staphylococcus aureus; test: Antibacterial activity against methicillin-resistant Staphylococcus aureus D5 patient isolate incubated for 24 hrs followed by washout measured after 24 hrs by broth microdilution assay; type: functional; details: D5, 24 h; in short: as §4

Row | Compound | IC50 [1] | IC50 [2] | IC50 [3] | IC50 [4] | IC50 [5] | other results
1 | C=C1C(=O)Oc2ccc3ccc(O)cc3c2C1C(C)C (centres undefined) | 0.58 µM | 0.59 µM | 0.36 µM | 0.49 µM |  | 
2 | C=CC1C(=C)C(=O)Oc2cc(OC)cc(OC)c21 (centres undefined) | 8.4 µM | 9.3 µM | 6.2 µM | 5.9 µM |  | 
3 | C=C1C(=O)Oc2cc(OC)ccc2C1C (centres undefined) | 54.5 µM | 53.6 µM | 73 µM | 70 µM | 57.4 µM | 
4 | C=C1C(=O)Oc2ccc3ccccc3c2C1C(C)C (centres undefined) | 0.7 µM | 0.72 µM | 0.48 µM | 2.67 µM | 4.03 µM | selectivity ratio [6]: 5.8; selectivity ratio [7]: 5.6; selectivity ratio [8]: 8; MIC [9]: > 400 µg/mL; MIC [10]: > 400 µg/mL; MIC [11]: > 400 µg/mL
5 | C=C1C(=O)Oc2ccc3ccccc3c2C1CCCC (centres undefined) | 0.72 µM | 2.1 µM | 2.75 µM | 2.9 µM | 3.83 µM | MIC [9]: > 400 µg/mL; MIC [10]: > 400 µg/mL; MIC [11]: > 400 µg/mL; MIC [12]: 25 µg/mL (≈ 93.9 µM); MIC [13]: 6.25 µg/mL (≈ 23.5 µM); MIC [14]: 3.12 µg/mL (≈ 11.7 µM); MIC [15]: 6.25 µg/mL (≈ 23.5 µM); MIC [16]: 3.12 µg/mL (≈ 11.7 µM); MBC [17]: 12.5 µg/mL (≈ 46.9 µM); MBC [18]: 6.25 µg/mL (≈ 23.5 µM); MBC [19]: 6.25 µg/mL (≈ 23.5 µM); MBC [20]: 6.25 µg/mL (≈ 23.5 µM)
6 | C=C1C(=O)Oc2cc3c(cc2C1C(C)C)OCO3 (centres undefined) | 3.3 µM | 0.7 µM | 0.87 µM | 1.5 µM |  | 
7 | C=C1C(=O)Oc2cc(OC)cc(OC)c2C1C (centres undefined) | 5.2 µM | 6 µM | 4.1 µM | 7.2 µM |  | 
8 | C=C1C(=O)Oc2cc(OC)cc(OC)c2C1C(C)C (centres undefined) | 1.3 µM | 3 µM | 2.1 µM | 2.2 µM |  | 
9 | C=CC1C(=C)C(=O)Oc2cc3c(cc21)OCO3 (centres undefined) | 7.85 µM | 7.82 µM | 9.8 µM | 6.2 µM |  | 
10 | C=C1C(=O)Oc2ccc3ccc(O)cc3c2C1CCCC (centres undefined) | 0.62 µM | 0.56 µM | 1.88 µM | 1.73 µM |  | 
11 | C=CC1C(=C)C(=O)Oc2ccc3ccccc3c21 (centres undefined) | 5.7 µM | 6 µM | 4.7 µM | 9.7 µM | 6.1 µM | 
12 | C=C1C(=O)Oc2ccc3ccccc3c2C1C (centres undefined) | 4.8 µM | 5.5 µM | 5.17 µM | 7.26 µM | 6.69 µM | 
13 | C=C1C(=O)Oc2ccc3ccc(O)cc3c2C1C (centres undefined) | 5.81 µM | 5.77 µM | 6.22 µM | 4.3 µM |  | 
14 | C=C1C(=O)Oc2cc3c(cc2C1CCCC)OCO3 (centres undefined) | 0.75 µM | 0.6 µM | 0.54 µM | 1.8 µM |  | 
15 | C=CC1C(=C)C(=O)Oc2cc(OC)ccc21 (centres undefined) | 51.7 µM | 56.6 µM | 62 µM | 42 µM | 57.3 µM | 
16 | C=C1C(=O)Oc2cc(OC)cc(OC)c2C1CCCC (centres undefined) | 3.4 µM | 4.6 µM | 3.3 µM | 5.2 µM |  | 
17 | C=C1C(=O)Oc2cc3c(cc2C1C)OCO3 (centres undefined) | 59.4 µM | 60.7 µM | 40.9 µM | 38.4 µM |  | 
18 | C=C1C(=O)Oc2cc(OC)ccc2C1C(C)C (centres undefined) | 0.56 µM | 0.85 µM | 0.87 µM | 1.7 µM | 3.12 µM | selectivity ratio [6]: 5.6; selectivity ratio [7]: 4; selectivity ratio [8]: 4; MIC [9]: > 400 µg/mL; MIC [10]: > 400 µg/mL; MIC [11]: > 400 µg/mL
19 | C=CC1C(=C)C(=O)Oc2ccc3ccc(O)cc3c21 (centres undefined) | 3.43 µM | 0.79 µM | 4.8 µM | 6.5 µM |  | 
20 | C=C1C(=O)Oc2cc(OC)ccc2C1CCCC (centres undefined) | 5.4 µM | 6.2 µM | 7.1 µM | 10.2 µM | 5.1 µM | MIC [9]: > 400 µg/mL; MIC [10]: > 400 µg/mL; MIC [11]: > 400 µg/mL; MIC [12]: 200 µg/mL (≈ 812 µM); MIC [13]: 50 µg/mL (≈ 203 µM); MIC [14]: 50 µg/mL (≈ 203 µM); MIC [15]: 50 µg/mL (≈ 203 µM); MIC [16]: 50 µg/mL (≈ 203 µM); MBC [17]: 100 µg/mL (≈ 406 µM); MBC [18]: 100 µg/mL (≈ 406 µM); MBC [19]: 100 µg/mL (≈ 406 µM); MBC [20]: 200 µg/mL (≈ 812 µM)
